# Measurements gathered from unrelated publications.
# Compare with care: the assays were run in different laboratories.
# Target: Serine/threonine-protein kinase N1 (PKN1, Homo sapiens, UniProt Q16512)
Compound,assay,conditions,measurement,value
Cn1cc(-c2cc(F)cc(N3CCn4c(cc5c4CCCC5)C3=O)c2CO)cc(Nc2ccc(N3CCN(C4COC4)CC3)cn2)c1=O,"enzyme activity, inhibitor",0.1 µM,inhibition,11%
COc1ncccc1-c1cnn2ccc(N3CCN(C(=O)OC(C)C)CC3)nc12,"binding, competition with immobilised ligand",1 µM,remaining binding,90%
Cn1cc(-c2cccc(N3CCc4c(sc5c4CC(C)(C)C5)C3=O)c2CO)cc(Nc2ccncn2)c1=O,"enzyme activity, inhibitor",1 µM,inhibition,1%
Cc1n[nH]c2ccc(-c3cncc(OC[C@@H](N)Cc4c[nH]c5ccccc45)c3)cc12,"enzyme activity, inhibitor",1 µM,activity vs control,-1%
Nc1ncc(-c2nc(N3CCOCC3)nc(N3CCOCC3)n2)c(C(F)F)n1,"binding, competition with immobilised ligand",10 µM,remaining binding,49%
O=c1[nH]c2ccccc2n1C1CCN(Cc2ccc(-c3[nH]c4cc5ncnc5cc4nc3-c3ccccc3)cc2)CC1,cell-free assay,0.5 µM,remaining signal,90.3%
N#CC1(c2ccccn2)CCN(Cc2cc(C(=O)O)c(=O)n3ccccc23)CC1,"cell-free assay, competition with immobilised ligand",1 µM,remaining binding,100%
Cc1ccccc1-n1c(Cn2cnc3c(N)ncnc32)nc2cccc(C)c2c1=O,"enzyme activity, inhibitor",1 µM,activity vs control,81%
Cn1cncc1[C@@](O)(COc1ccc(C#N)cc1-c1ccc(OC(F)(F)F)cc1)c1ccc(C#N)cc1,"cell-free assay, competition with immobilised ligand",1 µM,remaining binding,100%
O=c1[nH]c2ccc(Cl)cc2c(N[C@@H]2CN3CCC2CC3)c1-c1nc2ccccc2[nH]1,"enzyme activity, inhibitor",1 µM,activity vs control,-1%
CC(C)(C)c1cc(C=C(C#N)C#N)cc(Br)c1O,"enzyme activity, inhibitor",0.5 µM,remaining activity,94.5%
